The results in this text go back to ChEMBL document CHEMBL2311495, “Pyrazolo[1,5-c]quinazoline derivatives and their simplified analogues as adenosine receptor antagonists: synthesis, structure-affinity relationships and molecular modeling studies” (Bioorg Med Chem, 2013).

Assay [1] concerns the target T1, Adenosine receptor A1 (Homo sapiens) (UniProt P30542).
T1 sequence (whole entry): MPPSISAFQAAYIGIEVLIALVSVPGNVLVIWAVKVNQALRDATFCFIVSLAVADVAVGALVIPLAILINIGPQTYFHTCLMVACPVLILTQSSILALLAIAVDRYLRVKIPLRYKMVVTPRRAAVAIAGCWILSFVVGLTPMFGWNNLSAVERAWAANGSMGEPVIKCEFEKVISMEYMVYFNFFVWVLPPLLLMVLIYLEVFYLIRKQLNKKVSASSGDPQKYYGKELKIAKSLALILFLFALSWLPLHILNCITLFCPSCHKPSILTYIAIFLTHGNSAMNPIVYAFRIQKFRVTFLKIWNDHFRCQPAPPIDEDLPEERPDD
Description: Displacement of [3H]DPCPX from human adenosine A1 receptor expressed in CHO cells at 1 uM by scintillation counting. It is filed as cell-based. The gist of the method: (§1)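 hA1 CHO membranes (50 µg protein) incubated with 1 nM [³H]DPCPX in 50 mM Tris-HCl pH 7.4 for 120 min at 25 °C. Six to eight antagonist concentrations, or 1 µM for % inhibition. Nonspecific binding taken with 1 µM DPCPX. Bound ligand filtered and counted. Ki from IC50 via Cheng–Prusoff, four separate assays in duplicate.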

The target in assay [2] is T2, Adenosine receptor A2b (Homo sapiens) (UniProt P29275).
T2 sequence (whole entry): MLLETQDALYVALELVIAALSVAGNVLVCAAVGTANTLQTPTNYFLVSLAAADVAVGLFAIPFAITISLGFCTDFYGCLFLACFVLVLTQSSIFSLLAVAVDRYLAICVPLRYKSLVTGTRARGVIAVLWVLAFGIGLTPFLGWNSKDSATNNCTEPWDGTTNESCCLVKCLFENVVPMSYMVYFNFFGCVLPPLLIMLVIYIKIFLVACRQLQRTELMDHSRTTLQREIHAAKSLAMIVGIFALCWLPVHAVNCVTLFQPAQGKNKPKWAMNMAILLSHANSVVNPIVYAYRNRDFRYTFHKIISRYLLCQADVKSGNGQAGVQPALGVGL
The experiment in a line: Antagonist activity at human adenosine A2b receptor transfected in CHO cells assessed as inhibition of NECA-induced cAMP accumulation at 1 uM by scintillation counting. It is filed as functional, cell-based. The method in brief:
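CHO cells stably expressing hA2B (1 × 10⁶/assay), pre-incubated 10 min at 37 °C, pH 7.4, with adenosine deaminase 2 IU/ml and Ro 20-1724 as PDE inhibitor. Stimulated by 200 nM NECA, compounds tested at 1 µM, result given as percent inhibition. Stopped with cold 6% TCA, ether-extracted, cAMP measured by [³H]cAMP competition with beef adrenal binding protein.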

Assay [3] concerns the target T3, Adenosine receptor A2a (Homo sapiens, UniProt P29274). Description: Displacement of [3H]ZM241385 from human adenosine A2a receptor expressed in CHO cells at 1 uM by scintillation counting. It is filed as cell-based. The gist of the method: (§2)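 Membranes of CHO cells expressing hA2A (50 µg protein) incubated with 1 nM [³H]ZM241385 in 50 mM Tris-HCl, 10 mM MgCl₂, pH 7.4, 60 min at 4 °C. Six to eight antagonist concentrations, or 1 µM for percent inhibition. Filtration and counting. Ki by Cheng–Prusoff from IC50, mean ± SEM of four duplicate experiments.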

The target in assay [4] is T4, Adenosine receptor A3 (Homo sapiens, UniProt P0DMS8).
T4 sequence (P0DMS8 whole entry): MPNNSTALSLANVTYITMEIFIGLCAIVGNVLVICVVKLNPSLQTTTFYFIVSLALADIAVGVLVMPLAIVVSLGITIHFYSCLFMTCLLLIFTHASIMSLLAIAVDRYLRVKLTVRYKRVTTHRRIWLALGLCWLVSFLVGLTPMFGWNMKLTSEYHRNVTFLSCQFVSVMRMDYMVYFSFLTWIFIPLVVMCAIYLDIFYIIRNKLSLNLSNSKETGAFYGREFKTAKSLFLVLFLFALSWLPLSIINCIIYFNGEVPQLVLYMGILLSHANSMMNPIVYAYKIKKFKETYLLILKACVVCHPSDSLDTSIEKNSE
Description: Activity at human adenosine A3 receptor transfected in CHO cells assessed as Cl-IB-MECA-inhibited cAMP accumulation by scintillation counting. It counts as functional, cell-based. The gist of the method: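 hA3-transfected CHO cells (1 × 10⁶/assay), trypsinised, pre-incubated 10 min at 37 °C in buffered salt/glucose medium pH 7.4 with adenosine deaminase 2 IU/ml and Ro 20-1724. cAMP response inhibited by 100 nM Cl-IB-MECA. Stopped with cold 6% TCA, ether-extracted, cAMP read by [³H]cAMP competition binding to beef adrenal binding protein. IC50 as mean ± SEM of four experiments.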

The target in assay [5] is T4, Adenosine receptor A3. Description: Displacement of [125I]AB-MECA from human adenosine A3 receptor expressed in CHO cells by scintillation counting. It counts as cell-based. The method in brief:
(§3)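 hA3 CHO membranes (50 µg protein) incubated with 0.5 nM [¹²⁵I]AB-MECA in 50 mM Tris-HCl, 10 mM MgCl₂, 1 mM EDTA, pH 7.4, for 120 min at 4 °C. Six to eight ligand concentrations, or single 1 µM for % inhibition. Nonspecific binding defined with 1 µM AB-MECA. Filtration on GF/B, counting. Ki by Cheng–Prusoff, mean ± SEM of four duplicate assays.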

Assay [6] deals with T5, Adenosine receptor A3 (Homo sapiens) (UniProt P0DMS8).
T5 sequence (whole entry): T4 sequence (P0DMS8 whole entry)
Description: Displacement of [125I]AB-MECA from human adenosine A3 receptor expressed in CHO cells at 1 uM by scintillation counting. It is filed as cell-based. The gist of the method:
as §3

Another assay deals with T6, Adenosine receptor A2b (Homo sapiens, UniProt P29275).
T6 sequence (P29275 whole entry): T2 sequence (whole entry)
Description: Antagonist activity at human adenosine A2b receptor transfected in CHO cells assessed as inhibition of NECA-induced cAMP accumulation by scintillation counting. It is filed as functional, cell-based.

A further assay has as its target T7, Adenosine receptor A1 (Homo sapiens, UniProt P30542).
T7 sequence (P30542 whole entry): T1 sequence (whole entry)
Description: Displacement of [3H]DPCPX from human adenosine A1 receptor expressed in CHO cells by scintillation counting. It counts as cell-based. The gist of the method:
as §1

Assay [7] deals with T3, Adenosine receptor A2a. Description: Displacement of [3H]ZM241385 from human adenosine A2a receptor expressed in CHO cells by scintillation counting. It counts as cell-based. The gist of the method: as §2

T3 sequence (P29274 whole entry): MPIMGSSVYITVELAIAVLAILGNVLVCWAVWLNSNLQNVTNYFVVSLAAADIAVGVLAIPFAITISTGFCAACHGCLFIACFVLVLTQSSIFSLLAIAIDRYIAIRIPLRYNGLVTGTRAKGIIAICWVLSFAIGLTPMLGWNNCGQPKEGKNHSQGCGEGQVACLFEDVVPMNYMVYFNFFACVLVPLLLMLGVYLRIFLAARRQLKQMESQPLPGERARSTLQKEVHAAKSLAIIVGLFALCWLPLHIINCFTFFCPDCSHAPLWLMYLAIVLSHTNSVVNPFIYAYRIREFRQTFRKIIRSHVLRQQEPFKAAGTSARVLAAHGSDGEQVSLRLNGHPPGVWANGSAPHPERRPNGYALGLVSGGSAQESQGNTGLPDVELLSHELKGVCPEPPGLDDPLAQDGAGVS

In the case of `Oc1nc2ccccc2c2cc(-c3cccs3)nn12`, the inhibition in [1] is 7%; in assay [2], 6%; at Adenosine receptor A2a [3] it was 20%. Moreover, on Adenosine receptor A3 [4], the IC50 came out at 263 nM. Moreover, the Ki at Adenosine receptor A3 [5] was 40 nM.
Regarding `Nc1ccccc1-c1cc(-c2ccco2)n[nH]1`, the inhibition amounted to 1% in assay [6], 4% in [1], 1% in [2] and 6% at Adenosine receptor A2a [3].
For `O=C(OCc1ccccc1)c1cc2c3ccccc3[nH]c(=O)n2n1`, the inhibition stood at 1% in assay [6], 3% in [1], 2% in assay [2] and 4% on Adenosine receptor A2a [3].
Turning to `COc1ccc(-c2cc3c4ccccc4nc(N)n3n2)cc1`, the inhibition in assay [6] stood at 45%; in assay [1] it was 7%; in assay [2], 3%; at Adenosine receptor A2a [3], 15%.
In the case of `O=C(Nc1nc2ccccc2c2cc(-c3ccccc3)nn12)c1ccccc1`, the inhibition was found to be 1% in assay [1], 4% in [2] and 1% on Adenosine receptor A2a [3]. The Ki on Adenosine receptor A3 [5] was found to be 520 nM.
Turning to `COc1ccc(-c2cc(-c3ccccc3N)[nH]n2)cc1`, the inhibition came to 2% in assay [1], 5% in assay [2] and 9% at Adenosine receptor A2a [3].
Take `Nc1nc2ccccc2c2cc(-c3ccco3)nn12`: in assay [6], the inhibition came to 35%. Further, at Adenosine receptor A2b, the IC50 is 120 nM. In addition, the Ki worked out at 35 nM at Adenosine receptor A1 and 80 nM at Adenosine receptor A2a [7].
`Oc1nc2ccccc2c2cc(-c3ccccc3F)nn12`: the inhibition in assay [1] came out at 1%; in assay [2] it was 1%; at Adenosine receptor A2a [3], 11%. Also, the Ki at Adenosine receptor A3 [5] is 140 nM.
On to `Nc1nc2ccccc2c2cc(-c3cccs3)nn12`, for which the inhibition is 18% in [6], 44% in assay [1], 3% in [2] and 20% on Adenosine receptor A2a [3].
For `CCOC(=O)c1cc2c3ccccc3[nH]c(=O)n2n1`, at Adenosine receptor A3 [5], the Ki was found to be 315 nM.
For the compound `Nc1ccccc1-c1cc(-c2cccs2)n[nH]1`, the inhibition in assay [1] came out at 2%; in assay [2], 3%; on Adenosine receptor A2a [3], 1%.
In the case of `Oc1ccccc1-c1cc(-c2ccccc2)[nH]n1`, the inhibition amounted to 7% in assay [6], 13% in assay [1], 4% in assay [2] and 1% at Adenosine receptor A2a [3].
Consider `CCOC(=O)c1nn2c(=O)[nH]c3ccccc3c2c1C(=O)OCC`, for which the figures for the inhibition (in assay [1]; in assay [2]; at Adenosine receptor A2a [3]) were 12%, 5% and 1%, respectively. Moreover, the affinity at Adenosine receptor A3 [5], expressed as Ki, was 101 nM.
On to `COc1ccc(-c2cc(-c3ccccc3N)n[nH]2)cc1`, for which the inhibitory constant (Ki) on Adenosine receptor A3 [5] was 480 nM.
On to `CCOC(=O)c1cc2c3ccccc3nc(O)n2n1`, for which the inhibition in [1] is 3%; in assay [2], 3%; on Adenosine receptor A2a [3], 5%.
As for `Oc1nc2ccccc2c2cc(-c3ccco3)nn12`, the inhibition in assay [1] is 5%; in assay [2] it was 3%; at Adenosine receptor A2a [3] it was 1%. The IC50 at Adenosine receptor A3 [4] was 138 nM. Affinity on Adenosine receptor A3 [5] was put at a Ki of 80 nM.
As for `Oc1nc2ccccc2c2cc(-c3ccccc3)nn12`, the inhibition in assay [6] worked out at 28%; in assay [1], 12%; in assay [2], 4%; on Adenosine receptor A2a [3], 1%.
In the same order, the values of `Nc1nc2ccccc2c2cc(-c3ccccc3)nn12` are 15%, 1%, 3% and 5%.
For `Oc1nc2ccccc2c2cc(-c3ccc(Cl)cc3)nn12`, the inhibition in [1] came to 6%; in [2], 3%; at Adenosine receptor A2a [3], 1%. In addition, the IC50 on Adenosine receptor A3 [4] is 82 nM. On Adenosine receptor A3 [5], the Ki was 23 nM.
For `O=C(NCc1ccccc1)c1cc2c3ccccc3[nH]c(=O)n2n1`, the inhibition is 25% in [6], 2% in assay [1], 1% in [2] and 5% at Adenosine receptor A2a [3].
Regarding `CC(C)OC(=O)c1cc2c3ccccc3nc(O)n2n1`, the inhibition was determined as 1% in [1], 4% in assay [2] and 1% on Adenosine receptor A2a [3]. Further, at Adenosine receptor A3 [5], the Ki was found to be 450 nM.
In the case of `COC(=O)c1cc2c3ccccc3[nH]c(=O)n2n1`, at Adenosine receptor A3 [5], the affinity corresponds to a Ki of 440 nM.
In the case of `COC(=O)c1cc2c3ccccc3nc(O)n2n1`, the results for the inhibition (in [1]; in assay [2]; on Adenosine receptor A2a [3]) were 1%, 6% and 3%, respectively.
Take `CCOC(=O)c1ccccc1-c1cc(-c2cccs2)n[nH]1`: the inhibition stood at 23% in assay [6], 3% in assay [1], 2% in assay [2] and 1% at Adenosine receptor A2a [3].
Take `Cc1ccc(-c2cc3c4ccccc4nc(O)n3n2)cc1`: the values for the inhibition (in assay [1]; in assay [2]; at Adenosine receptor A2a [3]) were 1%, 2% and 12%, respectively. For the same compound, the half-inhibitory concentration (IC50) on Adenosine receptor A3 [4] is 88 nM. Besides, the inhibitory constant (Ki) at Adenosine receptor A3 [5] was 25 nM.
For `Nc1ccccc1-c1cc(-c2cccs2)[nH]n1`, the Ki at Adenosine receptor A3 [5] stood at 600 nM.
In the case of `Oc1nc2ccccc2c2cc(-c3ccccn3)nn12`, the figures for the inhibition (in [1]; in assay [2]; at Adenosine receptor A2a [3]) were 4%, 2% and 1%, respectively. The inhibitory constant (Ki) at Adenosine receptor A3 [5] worked out at 252 nM.
As to `COc1ccc(-c2cc3c4ccccc4[nH]c(=O)n3n2)cc1`, the inhibition in assay [1] turned out to be 4%; in assay [2], 2%; at Adenosine receptor A2a [3], 1%. Also, the IC50 on Adenosine receptor A3 [4] turned out to be 324 nM. This compound also yielded an inhibition constant Ki at Adenosine receptor A3 [5] of 100 nM.
As to `Oc1ccccc1-c1n[nH]c(-c2ccccc2)n1`, the inhibition came to 39% in [6], 47% in assay [1], 8% in assay [2] and 2% on Adenosine receptor A2a [3].
As for `Nc1ccccc1-c1cc(-c2ccccc2)n[nH]1`, the inhibition in assay [1] came to 9%; in assay [2], 2%; on Adenosine receptor A2a [3], 1%. Further, the Ki on Adenosine receptor A3 [5] is 680 nM.
